Bioassay records as filed in PubChem.
INS-1E GSIS act – primary screen for activators of insulin secretion dependent on glucose, INS-1E cells, GLuc reporter luminescence. INS-1E GLuc reporter insulin secretion, 2-3 h. activation, % at 16.6 µM. 370,000 tested, 0.61% active. AID 743287;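 active means lowest replicate activation of at least 40%, so every replicate reaches that level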;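 further: 0% = median of neutral control wells and 100% = median of IBMX positive control wells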
CFTR F508del cor – CFTR F508del correction in bronchial cells; CFBE cells, YFP halide quenching; stimulated with forskolin plus potentiator P3; % fluorescence drop versus neutral controls; 350,000 tested, 0.36% active; activity (quench increase), % at 7.58 µM; AID 720511;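 active means mean added fluorescence quench of at least 8% versus neutral control, with both replicates also reaching 8%; inconclusive means only one of the mean or replicate conditions met; inactive means mean below 8% and not both replicates reaching 8%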;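 further: cells transiently co-express mutant CFTR-F508del with the halide-sensitive YFP; corrector assay measuring rescue of mutant channel to the surface after 24 h compound exposure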
ERAP1 HTS inh – ERAP1 (human) enzyme inhibition. 340,000 tested, 0.15% active. inhibition, % at 10.7 µM. Q9NZ08. recombinant ERAP1, Leu-AMC fluorescence, 60 min;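 active means mean replicate inhibition of at least 30%, or all replicates individually reaching that 30% level; inactive means mean below 30% and not every replicate reaching it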;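 further: 0% = neutral control wells and 100% = L-leucinethiol positive control wells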
miR122 inh – blocks miR-122 activity in Huh7 sensor cells. Huh7 miR-122 Renilla luciferase sensor, 48 h; neutral wells = 0, positive control = 100. 340,000 tested, 0.3% active. activation (reporter increase), % at 12.5 µM;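 active means mean replicate activation score at least 90 and every replicate individually at or above 90; inconclusive means only one of the two criteria met; inactive means neither criterion met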;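 further: higher luciferase means less miR-122 activity so hits act as miR-122 inhibitors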
E-selectin induc – induces E-selectin expression in human endothelial cells; 260,000 tested, 0.37% active; HUVEC E-selectin immunofluorescence imaging; normalized: neutral wells 0, TNF-alpha wells 100; activation, % at 7.58 µM;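 active means mean E-selectin-positive cell signal at least 10% of the positive control, reached in at least 60% of replicates, without over 20% cell loss; inconclusive means no rule given, readout overlaps actives, possibly toxicity-flagged; inactive means the rest, including those meeting only one limit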
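Test system: HUVEC | Signal: Immunofluorescence imaging | Read-out: Percent E-selectin-positive cells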
DENV2 CPE – DENV2-induced cell death inhibition. DENV2-infected cells, cytopathic effect rescue, plate reader. CPE inhibition, % at 9.99 µM. 350,000 tested, 1.7% active. AID 651640; in the data active means CPE inhibition above about 20%, passing the limit was not always enough; inconclusive means no clear call, values can overlap the other calls; tested in BHK-21 cells;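 further: 0% = median of neutral control wells and 100% = median of positive control wells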
* marks the source's active call; other numbers are inactive results; ? = inconclusive; . = no result shown; [ ] = remark or other dose. In the library only some 2.6% were active in any assay of this set; here they are far more common.

SMILES	INS-1E GSIS act	CFTR F508del cor	ERAP1 HTS inh	miR122 inh	E-selectin induc	DENV2 CPE
CC(=O)Nc1ccc(NC(=S)NC(=O)/C=C/c2ccc(Cl)cc2)cc1	0.1	-0.3	-0.9	.	.	0.1
O=S(=O)(c1cccs1)N1CCCCN2[C@@H](CO)[C@H](c3ccc(C4=CCCC4)cc3)[C@@H]2C1	-37.0	-3.1	3.6	1.7[16.7 µM]	-0.5	11.6
Cc1ccc(S(=O)(=O)Nc2ccc3c(c2)C(=O)N([C@H](C)CO)C[C@@H](C)[C@H](CN(C)C(=O)C2CCCCC2)OCCCC[C@@H](C)O3)cc1	-16.1	0.6	1.5	-10.5[16.7 µM]	0.0	-9.0
CN(c1ccc(OCCOc2ccccc2Cl)cc1)S(=O)(=O)c1ccccc1	-22.1	8.1*	-0.9	.	4.1	?
C=CCCC(=O)Nc1nc(C)c(-c2csc(Nc3cc(OC)ccc3OC)n2)s1	-4.0	8.8*	-3.3	28.8	0.4	-5.6
COC(=O)CNc1cc(S(=O)(=O)N2CCCCC2)ccc1Oc1cccc(C)c1	-48.5	-1.9	-2.6	-0.8	.	-2.1
COc1ccc(C(=O)NNC(=O)CSc2nnc(COc3ccccc3OC)n2C)cc1	40.9*	.	.	-1.2	.	.
CC1CC1C(=O)Nc1cc(C(F)(F)F)ccc1N1CCOCC1 (stereo not drawn)	47.6*	-1.6	1.1	7.0	.	-4.4
CS(=O)(=O)N1CC2C(c3ccc(Br)cc3)C(C1)N2CC(F)(F)F (stereo not drawn)	16.7	.	.	.	.	.
CCCCc1c(-c2ccc(OC)c(OC)c2)ncn1CCc1ccccc1OC	-24.8	2.4	-2.9	.	-0.3	5.6
Cn1cnc(S(=O)(=O)N2CC[C@@H]3[C@@H](CO)Nc4ccc(C#Cc5ccccc5F)cc4[C@@H]32)c1	5.4	-1.2	0.2	.	0.5	?
CCc1nc(SCC(=O)c2ccccc2)c2c(=O)n(C)c(=O)n(C)c2n1	40.7*	-2.0	-3.4	-0.7	.	2.7
CC(C)NC(=O)Nc1ccc2c(c1)CC(=O)N([C@H](C)CO)C[C@@H](C)[C@@H](CN(C)Cc1ccc(C(=O)O)cc1)O2	20.8	-2.0	0.9	-1.9[16.7 µM]	17.6	68.2*
N#Cc1cccnc1N1CCC(C(N)=O)CC1	1.7	1.4	.	.	69.5*	3.9
Cc1nc(C)c(-c2csc(Nc3ccc(N)cc3)n2)s1	-6.3	-2.7	-3.0	.	3.2	0.2
Cc1ccccc1-c1ccc([C@H]2[C@@H](CO)N3CCCCN(CC4CC4)C[C@H]23)cc1	-21.1	-3.3	-3.1	3.3[16.7 µM]	-0.3	16.8
C[C@@H]1CN([C@H](C)CO)C(=O)c2cc(NC(=O)CCN3CCOCC3)ccc2O[C@@H]1CN(C)Cc1ccc(Cl)c(Cl)c1	-1.7	0.7	-0.7	3.5[16.7 µM]	-4.5	-1.1
COCCCN1C(=O)C(CC(=O)NC(c2ccccc2)c2ccccc2)CC(C(=O)N(C(C)C)C(C)C)=C1C (stereo not drawn)	.	0.0	-0.5	-2.6	0.0	56.8*
CC1=CSC2=NC(=O)/C(=C\c3cccn3-c3ccc([N+](=O)[O-])cc3)C(=N)N12	236.6*	.	.	-2.5	.	.
CNC[C@H]1OCCCC[C@@H](C)Oc2ccc(NS(=O)(=O)c3ccc(C)cc3)cc2C(=O)N([C@H](C)CO)C[C@@H]1C	7.8	-3.4	1.9	-3.4[16.7 µM]	-0.1	29.6*
COc1ccccc1S(=O)(=O)N[C@H]1CC[C@H](CCNC(=O)C2CCC2)O[C@H]1CO	-2.4	1.1	5.6	.	0.7	-4.1
C[C@H]1CN(C)C(=O)c2cc(NS(C)(=O)=O)ccc2O[C@H]1CN(C)C	1.7	.	.	.	.	.
COc1ccc2c3c(n(C)c2c1)[C@@H](CO)N(CC1CC1)CC31CN(C(=O)c2ccccc2)C1	-1.1	-0.4	-2.2	.	0.4	2.4
